Experiments:
[1] = tested on: LAPC4; experiment: Androgenic activity in human LAPC4 cells expressing androgen receptor assessed as induction of cell proliferation at 0.1 uM after 3 days by MTS assay relative to control; type: functional
Summary of the method: (§1)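 LAPC-4 (AR+) cells in RPMI-1640 with 5% dextran-coated charcoal-treated FBS to remove hormones. Triplicate cultures of 10,000 cells preincubated 24 h at 37 °C, 5% CO2. Compounds from 10^-2 M DMSO stock, diluted in medium, added for 3 days (final DMSO 0.05%; vehicle controls). Growth read by MTS. Androgenicity = % proliferation minus basal set at 100%.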

[2] = biological target: T1, 17-beta-hydroxysteroid dehydrogenase type 3 (Rattus norvegicus) (UniProt O54939); experiment: Inhibition of 17beta-HSD3 in rat testes microsomes using [14C]-4-androstene-3,17-dione as substrate measured based on 33% of initial enzyme transformation at 1 uM after 2 hrs; conditions: Testis
T1 sequence (whole entry): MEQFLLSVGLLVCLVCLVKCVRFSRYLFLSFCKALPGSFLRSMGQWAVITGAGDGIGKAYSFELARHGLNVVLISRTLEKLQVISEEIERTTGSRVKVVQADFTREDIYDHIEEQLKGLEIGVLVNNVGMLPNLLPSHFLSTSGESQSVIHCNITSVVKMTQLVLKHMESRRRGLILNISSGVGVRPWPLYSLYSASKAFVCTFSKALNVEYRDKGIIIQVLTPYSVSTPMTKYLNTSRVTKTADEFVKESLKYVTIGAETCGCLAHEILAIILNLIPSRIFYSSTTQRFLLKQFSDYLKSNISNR
Summary of the method: (§2)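 Rat testis microsomes: homogenate in phosphate/sucrose/EDTA buffer pH 7.5 with protease inhibitors, spun 12,500g, then pellet from 100,000g, at 4 °C. Reaction 2 h at 37 °C in 50 mM sodium phosphate pH 7.4, 20% glycerol, 1 mM EDTA, with NADPH and [14C]-Δ4-dione (50 nM). Inhibitor in DMSO. [14C]-T and substrate identified against reference steroids and quantified. Percent transformation and percent inhibition calculated.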

[3] = biological target: T1, 17-beta-hydroxysteroid dehydrogenase type 3 (Rattus norvegicus); experiment: Inhibition of 17beta-HSD3 in rat testes microsomes using [14C]-4-androstene-3,17-dione as substrate measured based on 33% of initial enzyme transformation at 0.1 uM after 2 hrs; conditions: Testis; summary of the method: as §2
[4] = tested on: LAPC4; experiment: Androgenic activity in human LAPC4 cells expressing androgen receptor assessed as induction of cell proliferation at 1 uM after 3 days by MTS assay relative to control; type: functional; summary of the method: as §1
[5] = biological target: T1, 17-beta-hydroxysteroid dehydrogenase type 3 (Rattus norvegicus); experiment: Inhibition of 17beta-HSD3 in rat testes microsomes using [14C]-4-androstene-3,17-dione as substrate measured based on 33% of initial enzyme transformation at 10 uM after 2 hrs; conditions: Testis; summary of the method: as §2
[6] = biological target: T1, 17-beta-hydroxysteroid dehydrogenase type 3 (Rattus norvegicus); experiment: Inhibition of 17beta-HSD3 in rat testes microsomes using [14C]-4-androstene-3,17-dione as substrate measured based on 4% of initial enzyme transformation at 1 uM after 2 hrs; conditions: Testis; summary of the method: as §2
[7] = biological target: T1, 17-beta-hydroxysteroid dehydrogenase type 3 (Rattus norvegicus); experiment: Inhibition of 17beta-HSD3 in rat testes microsomes using [14C]-4-androstene-3,17-dione as substrate measured based on 18% of initial enzyme transformation at 1 uM after 2 hrs; conditions: Testis; summary of the method: as §2
[8] = biological target: T1, 17-beta-hydroxysteroid dehydrogenase type 3 (Rattus norvegicus); experiment: Inhibition of 17beta-HSD3 in rat testes microsomes using [14C]-4-androstene-3,17-dione as substrate measured based on 18% of initial enzyme transformation at 0.1 uM after 2 hrs; conditions: Testis; summary of the method: as §2
[9] = biological target: T1, 17-beta-hydroxysteroid dehydrogenase type 3 (Rattus norvegicus); experiment: Inhibition of 17beta-HSD3 in rat testes microsomes using [14C]-4-androstene-3,17-dione as substrate measured based on 4% of initial enzyme transformation at 10 uM after 2 hrs; conditions: Testis; summary of the method: as §2
[10] = biological target: T1, 17-beta-hydroxysteroid dehydrogenase type 3 (Rattus norvegicus); experiment: Inhibition of 17beta-HSD3 in rat testes microsomes using [14C]-4-androstene-3,17-dione as substrate measured based on 18% of initial enzyme transformation at 0.01 uM after 2 hrs; conditions: Testis; summary of the method: as §2
[11] = biological target: T2, 17-beta-hydroxysteroid dehydrogenase type 3 (Rattus norvegicus, UniProt O54939); experiment: Inhibition of 17beta-HSD3 in rat testes microsomes using [14C]-4-androstene-3,17-dione as substrate after 2 hrs; set-up: species or system Testis; summary of the method: as §2
T2 sequence (O54939 whole entry): T1 sequence (whole entry)

[12] = biological target: T3, 17-beta-hydroxysteroid dehydrogenase type 3 (Homo sapiens) (UniProt P37058); experiment: Inhibition of 17beta-HSD3 (unknown origin) expressed in human LNCaP cells using [14C]-4-androstene-3,17-dione as substrate at 1 uM after 3 hrs; type: cell-based
T3 sequence (whole entry): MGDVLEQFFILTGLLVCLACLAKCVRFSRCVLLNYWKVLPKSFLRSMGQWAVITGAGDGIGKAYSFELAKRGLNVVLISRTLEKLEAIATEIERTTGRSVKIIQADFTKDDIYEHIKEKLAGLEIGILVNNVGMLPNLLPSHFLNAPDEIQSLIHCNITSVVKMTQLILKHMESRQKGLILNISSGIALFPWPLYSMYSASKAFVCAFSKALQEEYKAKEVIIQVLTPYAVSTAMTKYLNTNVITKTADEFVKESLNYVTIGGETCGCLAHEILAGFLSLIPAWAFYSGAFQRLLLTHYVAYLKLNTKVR
Summary of the method: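 LNCaP cells stably transfected with 17β-HSD3, kept under hygromycin, which was omitted during assay. 15,000 cells/well grown 3 days in protocol medium, then given 15 nM [14C]-4-androstene-3,17-dione plus inhibitor in DMSO (final 0.05%) for 3 h. Steroids extracted from medium, separated by TLC and quantified. Percent inhibition of T formation calculated.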

[13] = biological target: T1, 17-beta-hydroxysteroid dehydrogenase type 3 (Rattus norvegicus); experiment: Ratio of delta4-dione IC50 to compound IC50 for 17beta-HSD3 in rat testes microsomes; conditions: Testis

SMILES	Activity [1]	inhibition [2]	inhibition [3]	Activity [4]	inhibition [5]	inhibition [6]	inhibition [7]	inhibition [8]	inhibition [9]	inhibition [10]	IC50 [11]	inhibition [12]	Ratio IC50 [13]
C[C@]12CC[C@@]3(C[C@@H]1CC[C@@H]1[C@@H]2CC[C@]2(C)C(=O)CC[C@@H]12)CN(CCCCc1ccccc1)CC(=O)O3	5.3%	91.1%	79.9%	19.2%	91.3%								
C[C@]12CC[C@@]3(C[C@@H]1CC[C@@H]1[C@@H]2CC[C@]2(C)C(=O)CC[C@@H]12)CN(Cc1ccc(OCc2ccccc2)cc1)CC(=O)O3	0%	90.8%	80.4%	16.7%	93.4%								
C[C@]12CC[C@@]3(C[C@@H]1CC[C@@H]1[C@@H]2CC[C@]2(C)C(=O)CC[C@@H]12)CN(Cc1ccc(Br)cc1)CC(=O)O3	21.8%	92.9%	79.1%	45.7%	91.6%								
C[C@]12CC[C@@]3(C[C@@H]1CC[C@@H]1[C@@H]2CC[C@]2(C)C(=O)CC[C@@H]12)CN(Cc1ccccc1)CC(=O)O3	8.1%	91.6%	80.8%	30.5%	94.3%	90.9%	89.2%	56%	95.2%	27.2%			
COC(=O)[C@@H](CC(C)C)N1C[C@]2(CC[C@@]3(C)[C@@H](CC[C@@H]4[C@@H]3CC[C@]3(C)C(=O)CC[C@@H]43)C2)OC1=O	1.5%			21.9%		76.9%	73.6%	55.4%	67.8%				
C[C@]12CCC(=O)C=C1CC[C@@H]1[C@@H]2CC[C@]2(C)C(=O)CC[C@@H]12 [ANDROSTENEDIONE]											169 nM		
C[C@]12CC[C@@]3(C[C@@H]1CC[C@@H]1[C@@H]2CC[C@]2(C)C(=O)CC[C@@H]12)CN(C(=O)c1ccc(C(F)(F)F)cc1)CC(=O)O3	0%			0%			87.1%	45.4%		24.3%	88 nM	40%	2
C[C@]12CC[C@@]3(C[C@@H]1CC[C@@H]1[C@@H]2CC[C@]2(C)C(=O)CC[C@@H]12)CN(CC(CN1CCOCC1)OC(=O)C1CCCCC1)C(=O)O3 (some centres not stated)	4.8%			9.4%		93.9%	93.1%	51.5%	97.2%				
C[C@]12CC[C@@]3(C[C@@H]1CC[C@@H]1[C@@H]2CC[C@]2(C)C(=O)CC[C@@H]12)CN(CCCc1ccccc1)CC(=O)O3	64.9%	90.5%	74.9%	55.5%	92.3%								
C[C@]12CC[C@@H](O)C[C@@H]1CC[C@@H]1[C@@H]2CC[C@]2(C)C(=O)CC[C@@H]12 [ANDROSTERONE]											90 nM		
O=C1OC2(CCCCC2)CN[C@H]1Cc1ccccc1					20.6%								
C[C@]12CC[C@@]3(C[C@@H]1CC[C@@H]1[C@@H]2CC[C@]2(C)C(=O)CC[C@@H]12)CN(Cc1ccc(-c2ccccc2)cc1)CC(=O)O3	47.7%	93.1%	81.9%	55.1%	95.2%								
C[C@]12CC[C@@]3(C[C@@H]1CC[C@@H]1[C@@H]2CC[C@]2(C)C(=O)CC[C@@H]12)CN(CCc1ccc(C(F)(F)F)cc1)CC(=O)O3	40.2%	92.1%	70.7%	76.1%	93.3%								
COC(=O)[C@H](CC(C)C)N1C[C@]2(CC[C@@]3(C)[C@@H](CC[C@@H]4[C@@H]3CC[C@]3(C)C(=O)CC[C@@H]43)C2)OC1=O	0%			8.4%		82.3%	93.6%	57.6%	88.4%				
C[C@]12CC[C@@]3(C[C@@H]1CC[C@@H]1[C@@H]2CC[C@]2(C)C(=O)CC[C@@H]12)CN(Cc1ccc(C(F)(F)F)cc1)CC(=O)O3	12.3%	94%	83.4%	31.7%	91.2%								
C[C@]12CC[C@@]3(C[C@@H]1CC[C@@H]1[C@@H]2CC[C@]2(C)C(=O)CC[C@@H]12)CN(CCc1ccccc1)CC(=O)O3	48.9%	92.2%	78.5%	79.7%	95.2%								
O=C1OC2(CCCCC2)CN(Cc2ccccc2)[C@H]1Cc1ccccc1					29.2%								
CC(C)C[C@H]1C(=O)O[C@@]2(CC[C@@]3(C)[C@@H](CC[C@@H]4[C@@H]3CC[C@]3(C)C(=O)CC[C@@H]43)C2)CN1Cc1ccccc1	8.4%			44.2%		77.3%	93.1%	62.9%	87.1%				
CC(C)C[C@@H]1NC[C@]2(CC[C@@]3(C)[C@@H](CC[C@@H]4[C@@H]3CC[C@]3(C)C(=O)CC[C@@H]43)C2)OC1=O	14.5%			11.1%		69.3%	84.9%	39.4%	83.8%				
C[C@]12CC[C@@]3(C[C@@H]1CC[C@@H]1[C@@H]2CC[C@]2(C)C(=O)CC[C@@H]12)CN(Cc1ccc(OC(F)(F)F)cc1)CC(=O)O3	45.9%	93.8%	79%	74.9%	95.7%								
